# Results reported in ChEMBL document CHEMBL4004831, “Naphthalene diimide-polyamine hybrids as antiproliferative agents: Focus on the architecture of the polyamine chains” (Eur J Med Chem, 2017).
# The source made the active and inactive calls. No cut-off for these calls is given here.
# Experiments:
# SK-MEL-28 = experiment: Growth inhibition of human SK-MEL-28 cells incubated for 48 hrs by sulforhodamine B assay; type: functional; settings: SK-MEL-28, 48 h
# Hs-578T = experiment: Growth inhibition of human Hs 578T cells incubated for 48 hrs by sulforhodamine B assay; type: functional
# SF-539 = experiment: Growth inhibition of human SF539 cells incubated for 48 hrs by sulforhodamine B assay; type: functional; settings: SF-539, 48 h
# HL-60 = experiment: Growth inhibition of human HL60 cells incubated for 48 hrs by sulforhodamine B assay; type: functional; settings: HL-60, 48 h
# SK-MEL-2 = experiment: Growth inhibition of human SK-MEL-2 cells incubated for 48 hrs by sulforhodamine B assay; type: functional; settings: SK-MEL-2, 48 h
# CAKI-1 = experiment: Growth inhibition of human Caki1 cells incubated for 48 hrs by sulforhodamine B assay; type: functional; settings: CAKI-1, 48 h
# HCT-15 = experiment: Growth inhibition of human HCT15 cells incubated for 48 hrs by sulforhodamine B assay; type: functional; settings: HCT-15, 48 h
# RPMI-8226 = experiment: Growth inhibition of human RPMI8226 cells incubated for 48 hrs by sulforhodamine B assay; type: functional; settings: RPMI-8226, 48 h
# T47D = experiment: Growth inhibition of human T47D cells incubated for 48 hrs by sulforhodamine B assay; type: functional
# MOLT-4 = experiment: Growth inhibition of human MOLT4 cells incubated for 48 hrs by sulforhodamine B assay; type: functional; settings: MOLT-4, 48 h
# EKVX = experiment: Growth inhibition of human EKVX cells incubated for 48 hrs by sulforhodamine B assay; type: functional
# RXF 393 = experiment: Growth inhibition of human RXF393 cells incubated for 48 hrs by sulforhodamine B assay; type: functional; settings: RXF 393, 48 h
# CCRF-CEM = experiment: Growth inhibition of human CCRF-CEM cells incubated for 48 hrs by sulforhodamine B assay; type: functional
# Homo sapiens = species: Homo sapiens; experiment: Stabilization of 5'Dabcyl/3'FAM labeled human telomeric sequence G-quadruplex DNA assessed as increase in melting temperature at 2.5 uM pretreated for 5 mins at 30 degreeC followed by 5 mins incubation at 95 degreeC by fluorescence assay
# Outline: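 FRET melting in LiP buffer (10 mM LiOH, 50 mM KCl, pH 7.0 with H3PO4), ex 488 nm, em 520 nm. Samples were held 5 min at 30 °C, heated at 1 °C/min to 95 °C, held 5 min, then re-annealed. Tm came from first derivatives; ΔTm = shift with ligand at 2.5; at least three runs.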
# Jurkat [1] = experiment: Cell cycle arrest in human Jurkat T cells assessed as accumulation at G0/G1 phase at 3.2 uM after 24 hrs by propidium iodide staining based flow cytometry (reference value: 62.7 to 68.6%); type: functional
# COLO 205 = experiment: Growth inhibition of human COLO205 cells incubated for 48 hrs by sulforhodamine B assay; type: functional; settings: COLO 205, 48 h
# Thermus aquaticus = experiment: Inhibition of Thermus aquaticus DNA polymerase-mediated amplification of fragment of pBR322 by PCR
# Outline: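 PCR amplification of a pBR322 fragment by Taq polymerase with increasing compound (0.25–40) for 25 cycles: 94 °C, 58 °C and 72 °C, 30 s each. Products were run on 2% agarose in 0.5X TBE (4.2 V/cm, 1.5 h) and stained with ethidium bromide. IC50 is the concentration halving activity; MIC is the lowest concentration that suppresses activity.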
# Jurkat [2] = experiment: Induction of apoptosis in human Jurkat T cells at 6.4 uM after 24 hrs by annexin V-phycoerythrin/7-AAD staining based flow cytometry (reference value: 5.8 to 6.6%); type: functional
# [3] = biological target: T1, DNA topoisomerase 2-alpha (Homo sapiens, UniProt P11388); experiment: Inhibition of human topoisomerase-2alpha-mediated relaxation of supercoiled pBR322 DNA after 1 hr by ethidium bromide staining based agarose gel electrophoresis
# Outline: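 Supercoiled pBR322 was incubated with compound (0.5–100) and 1 U human topoisomerase IIα in enzyme buffer for 1 h at 37 °C. Reactions were stopped with Tris/EDTA/NaCl loading buffer (pH 8.0) and run on 1% agarose in TAE with 0.1% SDS (4.9 V/cm, 90 min), then stained with ethidium bromide. IC50 is the concentration reducing relaxation activity by 50%.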
# [4] = biological target: Telomerase reverse transcriptase (Homo sapiens) (UniProt O14746); experiment: Inhibition of telomerase activity in human HeLa cells using 5'AATCCGTCGAGCAGAGTT3' as substrate after 30 mins by Sybr green1 staining based TRAP-PCR method; type: cell-based
# 786-0 = experiment: Growth inhibition of human 786-0 cells incubated for 48 hrs by sulforhodamine B assay; type: functional; settings: 786-0, 48 h
# Jurkat [5] = experiment: Cell cycle arrest in human Jurkat T cells assessed as accumulation at G2/M phase at 3.2 uM after 24 hrs by propidium iodide staining based flow cytometry (reference value: 17.1 to 20.8%); type: functional
# NCI-H322M = experiment: Growth inhibition of human NCI-H322M cells incubated for 48 hrs by sulforhodamine B assay; type: functional
# Escherichia coli [6] = experiment: Binding affinity to Escherichia coli supercoiled pBR322 DNA assessed as DNA intercalation up to 100 uM by agarose gel electrophoresis
# Outline: (§1)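 Supercoiled pBR322 mixed with ligand (0–100 µM) in 10 mM Tris, 50 mM KCl with no enzyme, then run on agarose gel. Shift in electrophoretic mobility was read as intercalation/binding.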
# Jurkat [7] = experiment: Induction of apoptosis in human Jurkat T cells assessed as PARP cleavage at 3.2 uM after 24 hrs by flow cytometry (reference value: 4.8%); type: functional
# Jurkat [8] = experiment: Induction of apoptosis in human Jurkat T cells assessed as caspase3 activation at 6.4 uM after 24 hrs by colorimetric assay relative to control; type: functional
# Outline: (§2)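 Jurkat cells were treated 24 h (0–6.4), and 3×10^6 cells were washed in PBS and lysed 10 min on ice. Cleared lysate was incubated 2 h at 37 °C in the dark with 10 mM DTT buffer and DEVD-pNA substrate. Absorbance at 405 nm was read against a no-substrate blank and expressed as fold over untreated cells. Valinomycin for 1 h was the positive control; three experiments.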
# Jurkat [9] = experiment: Induction of apoptosis in human Jurkat T cells at 3.2 uM after 24 hrs by annexin V-phycoerythrin/7-AAD staining based flow cytometry (reference value: 5.8 to 6.6%); type: functional
# [10] = biological target: T1, DNA topoisomerase 2-alpha; experiment: Poison activity at human topoisomerase-2alpha assessed as stabilization of DNA-enzyme cleavage complex at 0.5 to 100 uM using supercoiled pBR322 DNA as substrate after 1 hr by ethidium bromide staining based agarose gel electrophoresis
# Outline: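 Cleavage-complex test: supercoiled pBR322 was exposed to compound (0.5–100) with 5 U human topoisomerase IIα for 1 h at 37 °C. Products were run on 1% agarose in TAE with 0.1% SDS (4.9 V/cm, 90 min) and stained with ethidium bromide, with nicked and linearized pBR322 as markers.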
# Jurkat [11] = experiment: Induction of apoptosis in human Jurkat T cells assessed as caspase3 activation at 1.6 uM after 24 hrs by colorimetric assay relative to control; type: functional; outline: as §2
# Escherichia coli [12] = experiment: Binding affinity to Escherichia coli supercoiled pBR322 DNA up to 100 uM by agarose gel electrophoresis; outline: as §1
# T1 sequence (P11388 whole entry): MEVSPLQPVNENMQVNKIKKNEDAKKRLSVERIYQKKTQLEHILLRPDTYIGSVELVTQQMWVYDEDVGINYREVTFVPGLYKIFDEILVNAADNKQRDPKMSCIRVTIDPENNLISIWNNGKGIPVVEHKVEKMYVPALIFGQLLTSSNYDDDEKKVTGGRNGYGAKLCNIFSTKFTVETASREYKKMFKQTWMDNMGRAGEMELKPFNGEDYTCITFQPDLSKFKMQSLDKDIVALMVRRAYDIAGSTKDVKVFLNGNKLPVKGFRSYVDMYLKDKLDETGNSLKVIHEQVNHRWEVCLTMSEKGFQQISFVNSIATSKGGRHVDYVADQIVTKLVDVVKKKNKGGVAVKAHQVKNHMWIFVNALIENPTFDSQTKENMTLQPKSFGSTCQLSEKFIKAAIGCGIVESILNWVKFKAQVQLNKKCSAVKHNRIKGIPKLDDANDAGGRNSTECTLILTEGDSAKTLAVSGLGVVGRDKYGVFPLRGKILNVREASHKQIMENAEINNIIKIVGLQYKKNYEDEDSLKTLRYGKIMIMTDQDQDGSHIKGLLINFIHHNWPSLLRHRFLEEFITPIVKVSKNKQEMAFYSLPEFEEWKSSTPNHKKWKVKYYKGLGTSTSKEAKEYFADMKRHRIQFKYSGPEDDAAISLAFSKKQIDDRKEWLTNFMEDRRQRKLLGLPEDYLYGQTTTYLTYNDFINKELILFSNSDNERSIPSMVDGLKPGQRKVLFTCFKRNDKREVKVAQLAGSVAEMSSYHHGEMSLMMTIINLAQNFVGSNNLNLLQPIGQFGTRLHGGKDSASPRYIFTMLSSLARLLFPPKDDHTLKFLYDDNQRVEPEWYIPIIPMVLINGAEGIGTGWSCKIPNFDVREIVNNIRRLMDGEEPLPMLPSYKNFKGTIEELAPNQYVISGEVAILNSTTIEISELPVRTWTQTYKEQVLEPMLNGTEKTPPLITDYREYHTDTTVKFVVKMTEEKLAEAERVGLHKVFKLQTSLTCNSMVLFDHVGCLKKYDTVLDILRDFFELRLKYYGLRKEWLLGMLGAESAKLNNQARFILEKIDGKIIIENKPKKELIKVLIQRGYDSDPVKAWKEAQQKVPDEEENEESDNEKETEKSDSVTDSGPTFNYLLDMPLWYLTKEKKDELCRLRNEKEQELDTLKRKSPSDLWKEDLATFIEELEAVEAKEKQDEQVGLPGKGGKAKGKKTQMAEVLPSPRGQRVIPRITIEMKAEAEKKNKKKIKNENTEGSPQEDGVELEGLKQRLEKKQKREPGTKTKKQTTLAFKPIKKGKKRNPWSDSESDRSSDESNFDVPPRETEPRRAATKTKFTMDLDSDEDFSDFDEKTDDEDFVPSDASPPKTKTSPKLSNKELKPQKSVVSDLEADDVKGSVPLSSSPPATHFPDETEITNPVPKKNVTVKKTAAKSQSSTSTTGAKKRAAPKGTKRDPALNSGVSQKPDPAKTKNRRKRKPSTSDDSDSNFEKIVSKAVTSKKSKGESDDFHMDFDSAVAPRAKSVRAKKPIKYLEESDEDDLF
# Chain of Telomerase reverse transcriptase (Homo sapiens) (O14746 whole entry): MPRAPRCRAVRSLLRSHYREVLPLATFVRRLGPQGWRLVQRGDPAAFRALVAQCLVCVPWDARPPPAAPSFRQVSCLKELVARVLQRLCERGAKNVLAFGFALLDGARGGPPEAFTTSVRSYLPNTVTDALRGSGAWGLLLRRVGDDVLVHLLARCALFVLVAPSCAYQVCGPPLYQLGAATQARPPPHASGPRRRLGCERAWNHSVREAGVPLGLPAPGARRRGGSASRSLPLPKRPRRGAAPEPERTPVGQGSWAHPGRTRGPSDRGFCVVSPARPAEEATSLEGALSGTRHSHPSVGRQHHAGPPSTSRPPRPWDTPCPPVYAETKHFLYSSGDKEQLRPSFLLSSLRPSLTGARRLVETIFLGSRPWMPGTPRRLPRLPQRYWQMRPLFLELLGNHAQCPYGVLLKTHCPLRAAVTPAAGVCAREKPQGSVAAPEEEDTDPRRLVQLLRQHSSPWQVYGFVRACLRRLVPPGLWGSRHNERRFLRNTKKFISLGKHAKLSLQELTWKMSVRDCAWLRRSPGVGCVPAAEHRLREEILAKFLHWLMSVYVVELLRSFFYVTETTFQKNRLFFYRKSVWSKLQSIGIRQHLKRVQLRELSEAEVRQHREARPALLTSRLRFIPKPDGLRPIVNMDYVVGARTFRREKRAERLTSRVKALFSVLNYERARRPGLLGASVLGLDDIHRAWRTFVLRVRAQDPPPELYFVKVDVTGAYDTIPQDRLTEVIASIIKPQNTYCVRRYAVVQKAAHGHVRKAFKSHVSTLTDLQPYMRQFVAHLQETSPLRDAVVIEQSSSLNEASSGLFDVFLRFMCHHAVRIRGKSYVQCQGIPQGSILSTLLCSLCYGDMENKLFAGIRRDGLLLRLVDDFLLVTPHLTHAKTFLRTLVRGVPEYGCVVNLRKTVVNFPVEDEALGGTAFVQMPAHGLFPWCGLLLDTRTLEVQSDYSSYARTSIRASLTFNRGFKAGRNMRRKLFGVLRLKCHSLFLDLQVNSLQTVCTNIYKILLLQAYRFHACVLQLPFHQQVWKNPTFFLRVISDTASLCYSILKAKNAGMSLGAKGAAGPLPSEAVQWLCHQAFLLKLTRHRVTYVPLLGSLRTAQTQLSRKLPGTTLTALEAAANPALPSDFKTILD
Compound,GI50 (SK-MEL-28),GI50 (HL-60),GI50 (SK-MEL-2),GI50 (HCT-15),GI50 (RPMI-8226),GI50 (T47D),GI50 (MOLT-4),GI50 (CCRF-CEM),ΔTm (Homo sapiens),GI50 (COLO 205),MIC (Thermus aquaticus),IC50 [3],inhibition [4],GI50 (786-0),GI50 (NCI-H322M),GI50 (Hs-578T),GI50 (SF-539),GI50 (CAKI-1),GI50 (EKVX),GI50 (RXF 393),further results
COc1ccccc1CNCCCN1C(=O)c2ccc3c4c(ccc(c24)C1=O)C(=O)N(CCCOCCCCOCCCN)C3=O,1590 nM,810 nM,1830 nM,550 nM,1720 nM,976 nM,546 nM,550 nM,12.9 °C,233 nM,1 µM,5500 nM,,1530 nM,1900 nM,2020 nM,1680 nM,1830 nM,1180 nM,771 nM,
CNCCCNCCCCNCCCN1C(=O)c2ccc3c4c(ccc(c24)C1=O)C(=O)N(CCCNCc1ccccc1OC)C3=O,1400 nM,3680 nM,4460 nM,4270 nM,3000 nM,342 nM,5210 nM,2770 nM,26.1 °C,1380 nM,,,,3360 nM,2210 nM,2900 nM,2040 nM,2250 nM,,3820 nM,
COc1ccccc1CNCCCN1C(=O)c2ccc3c4c(ccc(c24)C1=O)C(=O)N(CCCN)C3=O,1730 nM,1560 nM,1440 nM,1410 nM,1110 nM,1170 nM,433 nM,433 nM,1.4 °C,570 nM,,,,1940 nM,1660 nM,1740 nM,1300 nM,1760 nM,,377 nM,
CNCCCNCCCN1C(=O)c2ccc3c4c(ccc(c24)C1=O)C(=O)N(CCCNCc1ccccc1OC)C3=O,1010 nM,2000 nM,1750 nM,2360 nM,1640 nM,1250 nM,534 nM,465 nM,18 °C,498 nM,,,,1270 nM,2220 nM,3020 nM,782 nM,,,1890 nM,

# The next lines start with results.
GI50 (SK-MEL-28),GI50 (HL-60),GI50 (SK-MEL-2),GI50 (HCT-15),GI50 (RPMI-8226),GI50 (T47D),GI50 (MOLT-4),GI50 (CCRF-CEM),ΔTm (Homo sapiens),GI50 (COLO 205),MIC (Thermus aquaticus),IC50 [3],inhibition [4],GI50 (786-0),GI50 (NCI-H322M),Compound,GI50 (Hs-578T),GI50 (SF-539),GI50 (CAKI-1),GI50 (EKVX),GI50 (RXF 393),further results
3030 nM,254 nM,2670 nM,12200 nM,10900 nM,1510 nM,173 nM,317 nM,22 °C,,,,,,,COc1ccccc1CNCCCN1C(=O)c2ccc3c4c(ccc(c24)C1=O)C(=O)N(CCCNCCNCCCN)C3=O,5510 nM,2880 nM,21700 nM,4170 nM,1650 nM,
753 nM,812 nM,907 nM,887 nM,612 nM,793 nM,194 nM,193 nM,13.3 °C,457 nM,0.25 µM,1500 nM,inactive,715 nM,1070 nM,COc1ccccc1CNCCCN1C(=O)c2ccc3c4c(ccc(c24)C1=O)C(=O)N(CCCNCCCN)C3=O,1220 nM,968 nM,828 nM,1020 nM,246 nM,Activity (Jurkat [1]): 56.1%; Activity (Jurkat [2]): 14.5%; Activity (Jurkat [5]): 27.8%; Activity (Escherichia coli [6]): Active; Activity (Jurkat [7]): 7.2%
313 nM,216 nM,223 nM,165 nM,394 nM,215 nM,302 nM,275 nM,29 °C,110 nM,0.5 µM,8100 nM,inactive,616 nM,,COc1ccccc1CNCCCN1C(=O)c2ccc3c4c(ccc(c24)C1=O)C(=O)N(CCCNCCCCN)C3=O,1120 nM,280 nM,198 nM,866 nM,582 nM,Activity (Jurkat [1]): 59.7%; Activity (Jurkat [2]): 22.2%; fold change (FC) (Jurkat [8]): 5.6; Activity (Jurkat [9]): 17.9%; Activity [10]: inactive; fold change (FC) (Jurkat [11]): 2.6; Activity (Jurkat [5]): 20.8%; Activity (Escherichia coli [6]): Active; Activity (Jurkat [7]): 16.6%
390 nM,438 nM,229 nM,1740 nM,626 nM,214 nM,584 nM,425 nM,21.4 °C,168 nM,0.25 µM,2200 nM,,1170 nM,1210 nM,COc1ccccc1CNCCCN1C(=O)c2ccc3c4c(ccc(c24)C1=O)C(=O)N(CCCNCCCCNCCCN)C3=O,1360 nM,426 nM,2610 nM,1400 nM,324 nM,
1630 nM,1060 nM,1090 nM,4460 nM,1950 nM,1300 nM,939 nM,700 nM,22.2 °C,690 nM,0.5 µM,7000 nM,inactive,2280 nM,2140 nM,COc1ccccc1CNCCCN1C(=O)c2ccc3c4c(ccc(c24)C1=O)C(=O)N(CCCCNCCCN)C3=O,2300 nM,1680 nM,13200 nM,2060 nM,886 nM,Activity (Escherichia coli [12]): Active
